Experimental data as given in ChEMBL document CHEMBL2150955, “Design, synthesis and evaluation of N-(substituted benzothiazol-2-yl)amides as anticonvulsant and neuroprotective” (Eur J Med Chem, 2012).
Calls of active or inactive are those of the source. The calls are words filed in the database; no cut-off is given here.

Key:
Mus musculus [1] = assay: Neurotoxicity in ip dosed mouse assessed as minimal motor impairment after 0.5 hrs by rotarod test; type: toxicity, organism-based; conditions: in vivo
Summary of the method: (§1)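 Albino mice of either sex (25-30 g) received 30, 100 or 300 mg/kg (n = 6). Neurological deficit was assessed on the rotarod at 0.5 h and 4 h. The value recorded is the minimum dose producing neurotoxicity in half or more of the mice; 300 mg/kg is the maximum dose.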

Mus musculus [2] = assay: Anticonvulsant activity in ip dosed mouse assessed as compound concentration causing protection against maximal electroshock-induced seizures in half or more test animals after 0.5 hrs; type: functional; conditions: read-out: MED
Summary of the method: (§2)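 Albino mice of either sex (25-30 g), housed under standard conditions with free access to pellet diet and water. Compounds given at 30, 100 and 300 mg/kg (n = 6). MES and scPTZ seizures were read at 0.5 h and 4 h. The value recorded is the minimum dose protecting half or more of the mice; 300 mg/kg is the maximum dose.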

Mus musculus [3] = assay: Anticonvulsant activity in mouse assessed as protection against subcutaneous pentylenetetrazol-induced seizures at 300 mg/kg, ip after 0.5 hrs; type: functional, organism-based; design: dose 300 mg/kg; summary of the method: as §2
Mus musculus [4] = assay: Neurotoxicity in ip dosed mouse assessed as minimal motor impairment after 4 hrs by rotarod test; type: toxicity, organism-based; conditions: in vivo; summary of the method: as §1
Mus musculus [5] = assay: Anticonvulsant activity in mouse assessed as protection against subcutaneous pentylenetetrazol-induced seizures at 300 mg/kg, ip after 4 hrs; type: functional, organism-based; design: dose 300 mg/kg; summary of the method: as §2
Mus musculus [6] = assay: CNS depressant activity in mouse assessed as immobility time at 100 mg/kg, ip measured 60 mins post dose by porsolt's swimming pool test; type: organism-based; design: dose 100 mg/kg, route intraperitoneal; conditions: in vivo, 1 h
Summary of the method: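 Behavioral depression was measured by Porsolt's swim test in albino mice of either sex. Immobility time (s) was recorded 24 h before as the control and again 60 min after treatment. Values are mean ± SEM of six mice, compared with Student's t test.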

Mus musculus [7] = assay: Anticonvulsant activity in mouse assessed as protection against maximal electroshock-induced seizures at 300 mg/kg, ip after 4 hrs; type: functional, organism-based; design: dose 300 mg/kg; summary of the method: as §2
Mus musculus [8] = assay: Anticonvulsant activity in ip mouse assessed as protection against subcutaneous pentylenetetrazol-induced seizures; type: functional
Summary of the method: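 This is the Phase II quantitation in albino mice of either sex (25-30 g). […] TD50 came from the rotarod test, read 30 min after dosing. The protective index is TD50/ED50.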

Mus musculus [9] = assay: Neurotoxicity in mouse assessed as minimal motor impairment at 300 mg/kg, ip after 0.5 hrs by rotarod test; type: toxicity, organism-based; design: dose 300 mg/kg, route intraperitoneal; conditions: in vivo; summary of the method: as §1
Mus musculus [10] = assay: Neurotoxicity in mouse assessed as minimal motor impairment at 300 mg/kg, ip after 4 hrs by rotarod test; type: toxicity, organism-based; design: dose 300 mg/kg, route intraperitoneal; conditions: in vivo; summary of the method: as §1
Mus musculus [11] = assay: Anticonvulsant activity in mouse assessed as protection against maximal electroshock-induced seizures at 300 mg/kg, ip after 0.5 hrs; type: functional, organism-based; design: dose 300 mg/kg; summary of the method: as §2
Mus musculus [12] = assay: Anticonvulsant activity in ip dosed mouse assessed as compound concentration causing protection against maximal electroshock-induced seizures in half or more test animals after 4 hrs; type: functional; conditions: read-out: MED; summary of the method: as §2
Mus musculus [13] = assay: Anticonvulsant activity in ip dosed mouse assessed as compound concentration causing protection against subcutaneous pentylenetetrazol-induced seizures in half or more test animals after 4 hrs; type: functional; conditions: read-out: MED; summary of the method: as §2
Mus musculus [14] = assay: Anticonvulsant activity in ip dosed mouse assessed as compound concentration causing protection against subcutaneous pentylenetetrazol-induced seizures in half or more test animals after 0.5 hrs; type: functional; conditions: read-out: MED; summary of the method: as §2
Mus musculus [15] = assay: Neuroprotective activity in acrylamide-intoxicated mouse assessed as reduction in brain LDH level at 50 mg/kg, ip dosed 3 days/week for 3 weeks administered 10 mins before acrylamide challenge by spectrophotometry; type: functional, organism-based; design: dose 50 mg/kg
Summary of the method: (§3)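 Mice were given acrylamide to induce brain degeneration, with compound administered 10 min before the acrylamide. Brain MDA (lipid peroxidation) and LDH activity were measured against controls. Values are mean ± SEM of six animals, compared with Student's t test.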

Mus musculus [16] = assay: Hepatotoxicity in mouse assessed as effect on SGOT level at 30 mg/kg, po after 2 weeks relative to control; type: toxicity, organism-based; design: dose 30 mg/kg, route oral; conditions: in vivo, 336 h
Summary of the method: (§4)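 Serum SGOT, SGPT, alkaline phosphatase, total albumin and total protein were measured in treated mice against controls (n = 6). Data were analysed by ANOVA followed by Student's t test.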

Mus musculus [17] = assay: Neuroprotective activity in acrylamide-intoxicated mouse assessed as reduction in brain malonaldehyde level at 50 mg/kg, ip dosed 3 days/week for 3 weeks administered 10 mins before acrylamide challenge by TBARS detection assay; type: functional, organism-based; design: dose 50 mg/kg; summary of the method: as §3
Mus musculus [18] = assay: Hepatotoxicity in mouse assessed as effect on total protein level at 30 mg/kg/day, po dosed for 2 weeks relative to control; type: toxicity, organism-based; design: route oral; conditions: in vivo, 336 h; summary of the method: as §4
Mus musculus [19] = assay: Hepatotoxicity in mouse assessed as effect on alkaline phosphatase level at 30 mg/kg/day, po dosed for 2 weeks relative to control; type: toxicity, organism-based; design: route oral; conditions: in vivo, 336 h; summary of the method: as §4
Mus musculus [20] = assay: Hepatotoxicity in mouse assessed as effect on SGPT level at 30 mg/kg/day, po dosed for 2 weeks relative to control; type: toxicity, organism-based; design: route oral; conditions: in vivo, 336 h; summary of the method: as §4
Mus musculus [21] = assay: Hepatotoxicity in mouse assessed as effect on total albumin level at 30 mg/kg/day, po dosed for 2 weeks relative to control; type: toxicity, organism-based; design: route oral; conditions: in vivo, 336 h; summary of the method: as §4
Mus musculus [22] = assay: Anticonvulsant activity in ip dosed mouse assessed as protection against maximal electroshock-induced seizures; type: functional

SMILES | MTC (Mus musculus [1]) | minimal effective dose (Mus musculus [2]) | Activity (Mus musculus [3]) | MTC (Mus musculus [4]) | Activity (Mus musculus [5]) | Time (Mus musculus [6]) | Activity (Mus musculus [9]) | Activity (Mus musculus [10]) | Activity (Mus musculus [11]) | minimal effective dose (Mus musculus [12]) | minimal effective dose (Mus musculus [13]) | other results
O=C(Nc1nc2ccc(Br)cc2s1)c1ccccc1C(=O)c1ccccc1 | 300 mg/kg | 300 mg/kg | inactive | 300 mg/kg | inactive | 179.1 s | – | – | – | – | – | Activity (Mus musculus [7]): inactive
CCCC(CCC)C(=O)[O-].[Na+] [VALPROATE SODIUM] | – | – | – | – | – | – | – | – | – | – | – | ED50 (Mus musculus [8]): 149 mg/kg
O=C(CCC(=O)c1ccccc1)Nc1nc2ccc(F)cc2s1 | – | – | inactive | – | inactive | 160 s | Non-toxic | Non-toxic | inactive | 300 mg/kg | – | –
O=C(CCC(=O)c1ccccc1)Nc1nc2cc(Cl)c(F)cc2s1 | – | 300 mg/kg | inactive | – | inactive | 146.6 s | Non-toxic | Non-toxic | – | 300 mg/kg | – | –
O=C(Nc1nc2ccc(Cl)cc2s1)c1ccccc1C(=O)c1ccccc1 | – | – | inactive | – | – | 157 s | Non-toxic | Non-toxic | inactive | 100 mg/kg | 300 mg/kg | –
O=C1NC(=O)C(c2ccccc2)(c2ccccc2)N1 [PHENYTOIN] | 100 mg/kg | 30 mg/kg | inactive | 100 mg/kg | inactive | – | – | – | – | 30 mg/kg | – | ED50 (Mus musculus [8]): > 300 mg/kg
O=C(Nc1nc2ccc([N+](=O)[O-])cc2s1)c1ccccc1C(=O)c1ccccc1 | 300 mg/kg | 300 mg/kg | inactive | 300 mg/kg | inactive | 154.3 s | – | – | – | – | – | Activity (Mus musculus [7]): inactive
CC(=O)c1ccc2nc(NC(=O)CCC(=O)c3ccccc3)sc2c1 | – | – | inactive | – | – | 168.3 s | Non-toxic | Non-toxic | inactive | 100 mg/kg | 300 mg/kg | –
Cc1ccc2nc(NC(=O)c3ccccc3C(=O)c3ccccc3)sc2c1 | – | 300 mg/kg | – | – | inactive | 180 s | Non-toxic | Non-toxic | – | – | – | minimal effective dose (Mus musculus [14]): 300 mg/kg; Activity (Mus musculus [7]): inactive
O=C(CCC(=O)c1ccccc1)Nc1nc2ccc(Br)cc2s1 | – | – | inactive | 300 mg/kg | inactive | 162 s | Non-toxic | – | inactive | 300 mg/kg | – | –
COc1ccc2nc(NC(=O)c3ccccc3C(=O)c3ccccc3)sc2c1 | – | – | – | – | – | 177 s | Non-toxic | Non-toxic | inactive | 100 mg/kg | 300 mg/kg | minimal effective dose (Mus musculus [14]): 300 mg/kg
O=C(CCC(=O)c1ccccc1)Nc1nc2ccc([N+](=O)[O-])cc2s1 | – | 300 mg/kg | inactive | 300 mg/kg | inactive | 166.1 s | Non-toxic | – | – | – | – | Activity (Mus musculus [7]): inactive
CC(=O)c1ccc2nc(NC(=O)c3ccccc3C(=O)c3ccccc3)sc2c1 | – | – | inactive | – | – | 172.3 s | Non-toxic | Non-toxic | inactive | 300 mg/kg | 300 mg/kg | –
Cc1ccc2nc(NC(=O)CCC(=O)c3ccccc3)sc2c1 | – | 100 mg/kg | – | – | – | 130 s | Non-toxic | Non-toxic | – | 100 mg/kg | 300 mg/kg | Activity (Mus musculus [15]): Active; Activity (Mus musculus [16]): Non-toxic; Activity (Mus musculus [17]): Active; Activity (Mus musculus [18]): Toxic; Activity (Mus musculus [19]): Non-toxic; minimal effective dose (Mus musculus [14]): 300 mg/kg; Activity (Mus musculus [20]): Non-toxic; Activity (Mus musculus [21]): Non-toxic
O=C(Nc1nc2cc(Cl)c(F)cc2s1)c1ccccc1C(=O)c1ccccc1 | 300 mg/kg | 300 mg/kg | inactive | 300 mg/kg | inactive | 158.1 s | – | – | – | 300 mg/kg | – | –
O=C(Nc1nc2ccc(F)cc2s1)c1ccccc1C(=O)c1ccccc1 | 300 mg/kg | – | inactive | 300 mg/kg | – | 147.3 s | – | – | inactive | 100 mg/kg | 300 mg/kg | –
O=C(CCC(=O)c1ccccc1)Nc1nc2ccc(Cl)cc2s1 | – | 300 mg/kg | – | – | – | 134.5 s | Non-toxic | Non-toxic | – | 300 mg/kg | 300 mg/kg | Activity (Mus musculus [15]): Active; Activity (Mus musculus [16]): Non-toxic; Activity (Mus musculus [17]): Active; Activity (Mus musculus [18]): Non-toxic; Activity (Mus musculus [19]): Non-toxic; minimal effective dose (Mus musculus [14]): 300 mg/kg; Activity (Mus musculus [20]): Non-toxic; Activity (Mus musculus [21]): Non-toxic
NC(=O)N1c2ccccc2C=Cc2ccccc21 [CARBAMAZEPINE] | 100 mg/kg | 30 mg/kg | – | 300 mg/kg | – | 179.5 s | – | – | – | 100 mg/kg | 300 mg/kg | ED50 (Mus musculus [8]): > 100 mg/kg; ED50 (Mus musculus [22]): 8.8 mg/kg; minimal effective dose (Mus musculus [14]): 100 mg/kg
